Laboratory results as given in PubChem BioAssay AID463080 (The Scripps Research Institute Molecular Screening Center, 2010).

biological target: Wee1-like protein kinase (Homo sapiens) (UniProt P30291); experiment: WEE1 stabilizers, potency, late-stage follow-up, cell-based, HeLa, WEE1K328M-luciferase, luminescence, assay provider (AID 463080); conditions: HeLa WEE1K328M-luciferase stabilization
Outline: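 Material – transfected HeLa with WEE1 K328M–luciferase reporter · Timing – 20 h compound treatment at 37 °C · Detection – lytic luciferase luminescence · Read-out – EC50 of WEE1-fusion to luciferase-only luminescence ratio, higher meaning stabilization · Repeats – four replicate wells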

Chain of Wee1-like protein kinase (Homo sapiens) (P30291 whole entry K328M, the tested form may be a part): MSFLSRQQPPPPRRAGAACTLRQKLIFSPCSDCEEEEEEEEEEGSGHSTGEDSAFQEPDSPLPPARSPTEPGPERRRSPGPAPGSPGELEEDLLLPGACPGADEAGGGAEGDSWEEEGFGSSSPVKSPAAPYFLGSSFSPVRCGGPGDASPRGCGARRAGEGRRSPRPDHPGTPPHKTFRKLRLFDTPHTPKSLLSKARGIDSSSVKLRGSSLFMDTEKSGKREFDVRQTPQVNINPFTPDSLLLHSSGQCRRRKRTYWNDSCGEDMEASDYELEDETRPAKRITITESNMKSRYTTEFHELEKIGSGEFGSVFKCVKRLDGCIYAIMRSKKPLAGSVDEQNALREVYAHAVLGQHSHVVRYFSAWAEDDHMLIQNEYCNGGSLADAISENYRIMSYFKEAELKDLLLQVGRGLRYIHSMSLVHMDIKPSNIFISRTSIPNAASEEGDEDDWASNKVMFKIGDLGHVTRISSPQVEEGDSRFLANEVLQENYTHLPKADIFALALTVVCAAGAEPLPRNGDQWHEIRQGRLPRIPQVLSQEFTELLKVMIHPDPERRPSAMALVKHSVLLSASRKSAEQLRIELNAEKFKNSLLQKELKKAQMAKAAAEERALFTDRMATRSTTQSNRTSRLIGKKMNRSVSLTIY

EC50, active:
CC(C)n1cnc2c(NCc3nc4c([N+](=O)[O-])cccc4[nH]3)nc(N3CCOCC3)nc21 201 nM
Clc1ccc2nc(CNc3nc(N4CCOCC4)nc4c3ncn4-c3ccsc3)[nH]c2c1 164 nM
O=[N+]([O-])c1cccc2[nH]c(CNc3nc(N4CCOCC4)nc4c3ncn4-c3ccsc3)nc12 40 nM
CCOC(=O)c1cccc2[nH]c(CNc3nc(N4CCOCC4)nc4c3ncn4-c3ccsc3)nc12 207 nM
c1ccc2[nH]c(CNc3nc(N4CCOCC4)nc4c3ncn4-c3ccsc3)nc2c1 624 nM
